Laboratory results taken from ChEMBL document CHEMBL4732019, “Collaborative virtual screening to elaborate an imidazo[1,2-a]pyridine hit series for visceral leishmaniasis” (RSC Med Chem, 2021).

Tests used:
[1] = Kinetic solubility of the compound at 200 uM incubated for 24 hrs at pH 7.4 by HPLC/UV analysis; assay type: physicochemical; details: buffer, pH 7.4, 24 h
Summary of the method: (§1)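 Shake-flask method: 10 mM DMSO stock diluted to 200 μM in phosphate buffer pH 2.0 or pH 7.4 (2% DMSO final). Shaken at 500 rpm, 24 h, room temperature, then filtered through polycarbonate membrane. Filtrate quantified by HPLC-UV against 1, 20 and 200 μM standards injected in duplicate.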

[2] = Kinetic solubility of the compound at 200 uM incubated for 24 hrs at pH 2 by HPLC/UV analysis; assay type: physicochemical; details: buffer, pH 2, 24 h; summary of the method: as §1
[3] = Drug uptake in BALB/c mouse plasma at 50 mg/kg, po measured after 24 hrs by LC/MS/MS analysis; assay type: ADME, organism-based; details: in vivo

| SMILES | Kinetic_solubility [1] [µg/mL] | Kinetic_solubility [2] [µg/mL] | Drug uptake [3] |
| --- | --- | --- | --- |
| Cc1ccn2c(Nc3ccc(F)cc3)c(-c3ccccn3)nc2c1 | < 0.5 | 73 |  |
| Cc1ccn2c(NC3CCCC3)c(-c3ccc(N(C)C)cc3)nc2c1 | < 0.5 | 67 |  |
| COc1ccn2c(Nc3cc(F)cc(F)c3)c(-c3ccccn3)nc2c1 |  |  | Not Active |

Second part, the compound after the results:

| Kinetic_solubility [1] [µg/mL] | Kinetic_solubility [2] [µg/mL] | Drug uptake [3] | SMILES |
| --- | --- | --- | --- |
| 8 | 72 |  | Cc1ccc2nc(-c3ccccn3)c(Nc3ccc4c(c3)OCCO4)n2c1 |
| > 76 | > 76 |  | COc1ccn2c(Nc3ccc(F)cn3)c(-c3ccccn3)nc2c1 |
| < 0.5 | > 76 |  | Clc1ccc2nc(-c3ccccn3)c(Nc3ccc4c(c3)OCCO4)n2c1 |
